Assay results as given in ChEMBL document CHEMBL4014343 (J Med Chem, 2017).
Active and inactive are the calls of the source. The calls are words filed in the database; no cut-off is given here.

Tests used:
U-251 = test: Growth inhibition of human U251 cells incubated for 48 hrs by sulforhodamine B assay; type: functional, cell-based
Method in brief: (§1)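 NCI-60 panel growth inhibition, run by the U.S. National Cancer Institute; GI50 values are means of two test series.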

[1] = biological target: Cyclin-dependent kinase 5/CDK5 activator 1 (Homo sapiens) (UniProt Q00535+Q15078); test: Inhibition of recombinant human N-terminal GST-tagged CDK5 (M1 to P292 residues)/p35NCK (M1 to R307 residues) expressed in baculovirus infected sf9 cells at 1 uM using RB-CTF as substrate by filter binding assay
Chain of Cyclin-dependent kinase 5/CDK5 activator 1 (Homo sapiens) (Q00535 whole entry, the tested form may be a part): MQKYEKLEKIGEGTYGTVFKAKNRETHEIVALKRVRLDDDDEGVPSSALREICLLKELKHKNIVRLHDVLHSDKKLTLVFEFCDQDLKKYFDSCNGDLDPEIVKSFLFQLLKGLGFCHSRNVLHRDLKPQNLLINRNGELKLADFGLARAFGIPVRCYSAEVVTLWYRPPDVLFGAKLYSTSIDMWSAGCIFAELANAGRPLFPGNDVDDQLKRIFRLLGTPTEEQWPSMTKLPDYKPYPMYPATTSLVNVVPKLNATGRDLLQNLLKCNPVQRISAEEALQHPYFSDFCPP
Chain of Cyclin-dependent kinase 5/CDK5 activator 1 (Homo sapiens) (Q15078 99-307 partner limits assumed): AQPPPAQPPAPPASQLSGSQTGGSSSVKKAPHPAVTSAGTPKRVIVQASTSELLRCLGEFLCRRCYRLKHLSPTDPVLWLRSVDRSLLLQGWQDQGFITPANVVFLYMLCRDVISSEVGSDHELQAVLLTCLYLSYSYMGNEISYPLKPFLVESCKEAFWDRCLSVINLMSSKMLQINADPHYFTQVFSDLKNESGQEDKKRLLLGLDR
Method in brief: (§2)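 Single-point profiling at 1 μM in a 22-kinase panel, performed externally by ProQinase; activity read as residual percent of control.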

HCC 2998 = test: Growth inhibition of human HCC2998 cells incubated for 48 hrs by sulforhodamine B assay; type: functional, cell-based
NCI-H522 = test: Growth inhibition of human NCI-H522 cells incubated for 48 hrs by sulforhodamine B assay; type: functional, cell-based
MOLT-4 = test: Growth inhibition of human MOLT4 cells incubated for 48 hrs by sulforhodamine B assay; type: functional, cell-based
TK-10 = test: Growth inhibition of human TK10 cells incubated for 48 hrs by sulforhodamine B assay; type: functional, cell-based; method in brief: as §1
[2] = biological target: T1, Insulin-like growth factor 1 receptor (Homo sapiens, UniProt P08069); test: Inhibition of recombinant human N-terminal GST/His6-tagged IGF1R (M954 to C1367 residues) expressed in sf9 cells assessed as residual activity at 1 uM using Poly(Glu,Tyr)4:1 as substrate by filter binding assay relative to control; method in brief: as §2
T1 sequence (P08069 31-736 limits assumed): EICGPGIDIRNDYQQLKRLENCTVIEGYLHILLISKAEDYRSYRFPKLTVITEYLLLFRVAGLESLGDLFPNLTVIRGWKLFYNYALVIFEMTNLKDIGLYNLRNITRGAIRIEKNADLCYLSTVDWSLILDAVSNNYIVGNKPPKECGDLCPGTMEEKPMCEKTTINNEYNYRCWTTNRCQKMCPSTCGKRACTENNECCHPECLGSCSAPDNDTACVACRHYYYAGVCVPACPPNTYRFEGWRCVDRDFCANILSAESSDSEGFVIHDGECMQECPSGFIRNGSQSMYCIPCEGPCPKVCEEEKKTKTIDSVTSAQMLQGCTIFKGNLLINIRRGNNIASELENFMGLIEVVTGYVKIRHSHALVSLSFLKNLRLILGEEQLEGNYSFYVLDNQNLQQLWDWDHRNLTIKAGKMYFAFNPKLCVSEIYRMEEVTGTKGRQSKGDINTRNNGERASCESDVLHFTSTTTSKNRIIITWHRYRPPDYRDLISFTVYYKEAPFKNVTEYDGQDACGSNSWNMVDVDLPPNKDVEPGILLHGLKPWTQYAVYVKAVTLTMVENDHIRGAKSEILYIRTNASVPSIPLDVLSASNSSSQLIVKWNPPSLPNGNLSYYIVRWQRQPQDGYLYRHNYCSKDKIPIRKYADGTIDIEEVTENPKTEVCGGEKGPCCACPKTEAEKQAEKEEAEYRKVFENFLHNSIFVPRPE
T1 sequence (P08069 741-1367 limits assumed): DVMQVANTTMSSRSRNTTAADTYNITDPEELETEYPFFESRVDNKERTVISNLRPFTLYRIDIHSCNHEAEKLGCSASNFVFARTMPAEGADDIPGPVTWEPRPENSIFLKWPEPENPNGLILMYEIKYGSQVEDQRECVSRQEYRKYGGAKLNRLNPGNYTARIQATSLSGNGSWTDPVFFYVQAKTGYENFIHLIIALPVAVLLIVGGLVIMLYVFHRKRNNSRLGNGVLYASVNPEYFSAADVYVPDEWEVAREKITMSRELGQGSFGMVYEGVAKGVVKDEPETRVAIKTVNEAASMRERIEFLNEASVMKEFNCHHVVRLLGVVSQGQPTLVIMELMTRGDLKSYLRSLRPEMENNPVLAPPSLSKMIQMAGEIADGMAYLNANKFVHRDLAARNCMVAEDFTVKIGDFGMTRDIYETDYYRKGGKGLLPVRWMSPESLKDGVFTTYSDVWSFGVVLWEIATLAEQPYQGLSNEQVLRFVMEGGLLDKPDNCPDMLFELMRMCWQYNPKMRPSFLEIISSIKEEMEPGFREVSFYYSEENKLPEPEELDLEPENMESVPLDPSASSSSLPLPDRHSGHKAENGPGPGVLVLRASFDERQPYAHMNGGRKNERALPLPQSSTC

[3] = biological target: Cyclin-dependent kinase 4/cyclin D1 (Homo sapiens) (UniProt P11802+P24385); test: Inhibition of recombinant human N-terminal GST-tagged CDK4 (S4 to E303 residues)/Cyclin D1 (Q4 to I295 residues) expressed in sf9 cells at 1 uM using RB-CTF as substrate by filter binding assay; method in brief: as §2
RPMI-8226 = test: Growth inhibition of human RPMI8226 cells incubated for 48 hrs by sulforhodamine B assay; type: functional, cell-based
MDA-MB-435 = test: Growth inhibition of human MDA-MB-435 cells incubated for 48 hrs by sulforhodamine B assay; type: functional, cell-based
HCT-116 = test: Growth inhibition of human HCT116 cells incubated for 48 hrs by sulforhodamine B assay; type: functional, cell-based
RXF 393 = test: Growth inhibition of human RXF393 cells incubated for 48 hrs by sulforhodamine B assay; type: functional, cell-based
A498 = test: Growth inhibition of human A498 cells incubated for 48 hrs by sulforhodamine B assay; type: functional, cell-based
MCF7 = test: Cell cycle arrest in human MCF7 cells assessed as accumulation at G2/M phase up to 1 uM after 24 to 48 hrs by propidium iodide staining based FACS analysis; type: functional
Method in brief: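 MCF7 cells grown 24 h in DMEM with 10% FBS and 1% PS, then exposed to 1 μM for 24 and 48 h. Pellets fixed in 70% ethanol for at least 24 h, washed twice in ice-cold PBS, treated with RNase A (50 μg/mL, 1 h, 37 °C), stained with PI (50 μg/mL, 5 min), and DNA content read by FACS.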

[4] = biological target: T1, Insulin-like growth factor 1 receptor; test: Inhibition of IGF1R in human MDA-MB-231 cells assessed as reduction in Akt phosphorylation at Ser473 residue after 24 hrs by immunoblot analysis; type: cell-based
Method in brief: (§3)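 Cells in their medium with 10% FBS exposed to rising concentrations for 24 h; whole-cell lysates immunoblotted for p-Akt (S473) and total Akt; PI3K inhibitor at 10 μM as positive control.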

K562 = test: Growth inhibition of human K562 cells incubated for 48 hrs by sulforhodamine B assay; type: functional, cell-based
OVCAR-4 = test: Growth inhibition of human OVCAR4 cells incubated for 48 hrs by sulforhodamine B assay; type: functional, cell-based
EKVX = test: Growth inhibition of human EKVX cells incubated for 48 hrs by sulforhodamine B assay; type: functional, cell-based
HOP-62 = test: Growth inhibition of human HOP62 cells incubated for 48 hrs by sulforhodamine B assay; type: functional, cell-based
OVCAR-3 = test: Growth inhibition of human OVCAR3 cells incubated for 48 hrs by sulforhodamine B assay; type: functional, cell-based
UO-31 = test: Growth inhibition of human UO31 cells incubated for 48 hrs by sulforhodamine B assay; type: functional, cell-based; method in brief: as §1
CCRF-CEM = test: Growth inhibition of human CCRF-CEM cells incubated for 48 hrs by sulforhodamine B assay; type: functional, cell-based
M14 = test: Growth inhibition of human M14 cells incubated for 48 hrs by sulforhodamine B assay; type: functional, cell-based
[5] = biological target: Cyclin-dependent kinase 2/cyclin E1 (Homo sapiens) (UniProt P24864+P24941); test: Inhibition of recombinant human N-terminal GST-tagged CDK2 (M1 to L298 residues)/Cyclin E1 (M1 to A395 residues) expressed in sf9 cells at 1 uM using RB-CTF as substrate by filter binding assay; method in brief: as §2
SK-MEL-2 = test: Growth inhibition of human SK-MEL-2 cells incubated for 48 hrs by sulforhodamine B assay; type: functional, cell-based
UACC-257 = test: Growth inhibition of human UACC257 cells incubated for 48 hrs by sulforhodamine B assay; type: functional, cell-based; method in brief: as §1
SF-295 = test: Growth inhibition of human SF295 cells incubated for 48 hrs by sulforhodamine B assay; type: functional, cell-based
[6] = biological target: T1, Insulin-like growth factor 1 receptor; test: Inhibition of IGF1R in human PANC1 cells assessed as reduction in Akt phosphorylation at Ser473 residue after 24 hrs by immunoblot analysis; type: cell-based; method in brief: as §3
SK-OV-3 = test: Growth inhibition of human SKOV3 cells incubated for 48 hrs by sulforhodamine B assay; type: functional, cell-based
OVCAR-5 = test: Growth inhibition of human OVCAR5 cells incubated for 48 hrs by sulforhodamine B assay; type: functional, cell-based
A549 = test: Growth inhibition of human A549/ATCC cells incubated for 48 hrs by sulforhodamine B assay; type: functional, cell-based
SF-539 = test: Growth inhibition of human SF539 cells incubated for 48 hrs by sulforhodamine B assay; type: functional, cell-based
MDA-MB-468 = test: Growth inhibition of human MDA-MB-468 cells incubated for 48 hrs by sulforhodamine B assay; type: functional, cell-based
HCT-15 = test: Growth inhibition of human HCT15 cells incubated for 48 hrs by sulforhodamine B assay; type: functional, cell-based
NCI-H226 = test: Growth inhibition of human NCI-H226 cells incubated for 48 hrs by sulforhodamine B assay; type: functional, cell-based
NCI-H23 = test: Growth inhibition of human NCI-H23 cells incubated for 48 hrs by sulforhodamine B assay; type: functional, cell-based
CAKI-1 = test: Growth inhibition of human Caki1 cells incubated for 48 hrs by sulforhodamine B assay; type: functional, cell-based
SN12C = test: Growth inhibition of human SN12C cells incubated for 48 hrs by sulforhodamine B assay; type: functional, cell-based
Hs-578T = test: Growth inhibition of human Hs 578T cells incubated for 48 hrs by sulforhodamine B assay; type: functional, cell-based
ACHN = test: Growth inhibition of human ACHN cells incubated for 48 hrs by sulforhodamine B assay; type: functional, cell-based
HL-60(TB) = test: Growth inhibition of human HL-60(TB) cells incubated for 48 hrs by sulforhodamine B assay; type: functional, cell-based

`CN1CCN(CCO/N=C2/C(=C3/C(=O)Nc4ccccc43)Nc3ccccc32)CC1` was tested, and the “growth inhibition (GI)” value (U-251) was “Active”, the inhibition [1] was “inactive” and the “growth inhibition (GI)” value (HCC 2998) was “Active”. For the same compound, the “growth inhibition (GI)” value (NCI-H522) was “Active”, the “growth inhibition (GI)” value (MOLT-4) was “Active” and the “growth inhibition (GI)” value (TK-10) was “Active”. The Activity [2] was 30%, the inhibition [3] was “inactive” and the “growth inhibition (GI)” value (RPMI-8226) was “Active”. For the same compound, the “growth inhibition (GI)” value (MDA-MB-435) was “Active”, the “growth inhibition (GI)” value (HCT-116) was “Active” and the “growth inhibition (GI)” value (RXF 393) was “Active”. The “growth inhibition (GI)” value (A498) was “Active”, the Activity (MCF7) was “Active” and the inhibition [4] was “Dose-dependent effect”. The “growth inhibition (GI)” value (K562) was “Active”, the “growth inhibition (GI)” value (OVCAR-4) was “Active” and the “growth inhibition (GI)” value (EKVX) was “Active”. For the same compound, the “growth inhibition (GI)” value (HOP-62) was “Active”, the “growth inhibition (GI)” value (OVCAR-3) was “Active” and the “growth inhibition (GI)” value (UO-31) was “Active”. For the same compound, the “growth inhibition (GI)” value (CCRF-CEM) was “Active”, the “growth inhibition (GI)” value (M14) was “Active” and the inhibition [5] was “inactive”. For the same compound, the “growth inhibition (GI)” value (SK-MEL-2) was “Active”, the “growth inhibition (GI)” value (UACC-257) was “Active” and the “growth inhibition (GI)” value (SF-295) was “Active”. For the same compound, the inhibition [6] was “Dose-dependent effect”, the “growth inhibition (GI)” value (SK-OV-3) was “Active” and the “growth inhibition (GI)” value (OVCAR-5) was “Active”. For the same compound, the “growth inhibition (GI)” value (A549) was “Active”, the “growth inhibition (GI)” value (SF-539) was “Active” and the “growth inhibition (GI)” value (MDA-MB-468) was “Active”. The “growth inhibition (GI)” value (HCT-15) was “Active”, the “growth inhibition (GI)” value (NCI-H226) was “Active” and the “growth inhibition (GI)” value (NCI-H23) was “Active”. The “growth inhibition (GI)” value (CAKI-1) was “Active”, the “growth inhibition (GI)” value (SN12C) was “Active” and the “growth inhibition (GI)” value (Hs-578T) was “Active”. The “growth inhibition (GI)” value (ACHN) was “Active” and the “growth inhibition (GI)” value (HL-60(TB)) was “Active”.
